Experimental data collected from several papers.
Each line is one published result; the experiments were not run side by side.
Target: Serine/threonine-protein kinase 33 (STK33, Homo sapiens, UniProt Q9BYT3)

The remaining binding of `CC1=C(C#N)[C@@H](c2ccc3[nH]nc(C)c3c2)C(C#N)=C(c2ccc(Cl)cc2)N1` is reported as 90.9% (cell-free assay; competition with immobilised ligand; 1 µM).
The remaining binding of `COc1ccnn2ncc(-c3ccnc(N(C)C)n3)c12` is reported as 99% (binding; 1 µM).
With `C=CC(=O)N1CCC(C(=O)NCC(=O)N2CCN(c3nc(-c4cnc(N)nc4C(F)F)nc(N4CCOCC4)n3)CC2)CC1` the remaining binding was 100% (binding; competition with immobilised ligand; 1 µM).
With `F[C@@H]1CCN(c2nccc(-c3cnn4ncccc34)n2)C1` the remaining binding was 100% (binding; 1 µM).
With `O=C(NCc1ncc(C(F)(F)F)cc1Cl)c1ccc2c(c1)C1(CCS(=O)(=O)CC1)[C@H](C1CC1)N2S(=O)(=O)c1ccc(F)cc1` the remaining binding was 100% (cell-free assay; competition with immobilised ligand; 1 µM).
The remaining binding of `COc1cnc(Nc2cccc(S(N)(=O)=O)c2)nc1N1CCN(c2ccccc2)C(=O)C1` is reported as 93% (binding; competition with immobilised ligand; 1 µM).
For `CNC(=O)c1ccccc1Nc1cc(Nc2ccc(N3CCOCC3)cc2OC)ncc1C(F)(F)F`, the remaining binding was < 10% (binding; competition with immobilised ligand; 1 µM).
With `CN([C@@H]1CCc2c(CC(=O)O)c3ccccc3n2C1)S(=O)(=O)c1ccc(F)cc1` the remaining binding was 100% (cell-free assay; competition with immobilised ligand; 1 µM).
`O=C(NCCCN1CCOCC1)c1ccc(Nc2ncc(Cl)c(-c3ccc(Cl)s3)n2)cc1` has a remaining binding of 68% (binding; competition with immobilised ligand; 1 µM).
`C[C@@H]1CCN(c2nccc(-c3cnn4ncccc34)n2)C1` has a remaining binding of 88% (binding; 1 µM).
With `O=C(c1ccc(Nc2nccc(-c3cc4ccccc4s3)n2)cc1)N1CCC(N2CCCC2)CC1` the remaining binding was 100% (binding; competition with immobilised ligand; 1 µM).
`N[C@@H]1CCN(c2nccc(-c3cnn4ncccc34)n2)C1` has a remaining binding of 100% (binding; 1 µM).
`FC(F)(F)Oc1cccc(-c2cnc3ccc(-c4ccncc4)nn23)c1` has a remaining binding of 72% (binding; competition with immobilised ligand; 5 µM).
For `Cc1cnn2ncc(-c3ccnc(N(C)C)n3)c2c1`, the remaining binding was 100% (binding; 1 µM).
`O=C(Nc1ccc(Oc2ccc(F)cc2)cc1)N1CCc2ncccc2[C@H]1c1ccc(F)cc1` has a remaining binding of 50% (cell-free assay; competition with immobilised ligand; 1 µM).
`O=C(NCC1CCOCC1)c1n[nH]cc1NC(=O)c1c(F)cccc1F` has a remaining binding of 79% (binding; competition with immobilised ligand; 1 µM).
The remaining binding of `C[C@@H](c1ccc(-n2cnc3c(N)ncnc32)cc1)N1CCc2nn(C)c(Cc3ccccc3)c2C1=O` is reported as 100% (binding; competition with immobilised ligand; 0.1 µM).
The remaining binding of `O=C(NCCCN1CCOCC1)c1ccc(Nc2nccc(-c3cc4ccccc4s3)n2)cc1` is reported as 80% (binding; competition with immobilised ligand; 1 µM).
`COc1ncc2cc3ccccc3nc2c1C#N` has a remaining binding of 91% (cell-free assay; competition with immobilised ligand; 5 µM).
With `CC(=O)N1CCC(c2ccc(C(=O)NC3=NCCN3)cc2C(F)(F)F)CC1` the remaining binding was 100% (cell-free assay; competition with immobilised ligand; 1 µM).
With `CNC(=O)[C@@H]1CC[C@@H](n2c(-c3ccc4cnccc4c3)nc3ccc(C(=O)NCc4cccc(C(N)=O)c4)cc32)C1` the remaining binding was 87% (binding; competition with immobilised ligand; 1 µM).
The remaining binding of `CC1=C(C#N)C(c2ccc3c(c2)c(NC(=O)c2ccccc2C)nn3C)C(C#N)=C(C)N1` is reported as 100% (cell-free assay; competition with immobilised ligand; 1 µM).
With `CN(C)c1nccc(-c2cnn3ncccc23)n1` the remaining binding was 75% (binding; 1 µM).
